# Source: ChEMBL document CHEMBL1145748, “Nonpeptide alphavbeta3 antagonists. 8. In vitro and in vivo evaluation of a potent alphavbeta3 antagonist for the prevention and treatment of osteoporosis” (J Med Chem, 2003)
# Columns and labels:
# [1] = Plasma clearance in dog was determined; type: ADME, organism-based, Canis lupus familiaris
# Outline: (§1)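 Dogs given 0.2 mpk iv and 1 mpk po, in water; bioavailability, clearance and half-life taken from the plasma PK profile.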
# [2] = Partition coefficient (logP); type: physicochemical; details: octanol/water
# Outline: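 Partitioning between octanol and pH 7.4 buffer.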
# [3] = Percent binding of compound towards human plasma protein was determined; type: ADME, cell-free
# Outline: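 Human plasma, diluted, with ultrafiltration in pH 7.4 buffer at room temperature. Solutions analyzed by HPLC; high-throughput format.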
# [4] = Bioavailability in dog; type: ADME, organism-based, Canis lupus familiaris; details: in vivo; outline: as §1
# Integrin alpha-V/beta-3 = Integrin alpha-V/beta-3 (Homo sapiens, UniProt P05106+P06756); assay: Inhibition of alphaV-beta3 integrin binding; type: protein-complex assay
# Integrin alpha-V/beta-3, sequence (P05106 27-788 limits assumed): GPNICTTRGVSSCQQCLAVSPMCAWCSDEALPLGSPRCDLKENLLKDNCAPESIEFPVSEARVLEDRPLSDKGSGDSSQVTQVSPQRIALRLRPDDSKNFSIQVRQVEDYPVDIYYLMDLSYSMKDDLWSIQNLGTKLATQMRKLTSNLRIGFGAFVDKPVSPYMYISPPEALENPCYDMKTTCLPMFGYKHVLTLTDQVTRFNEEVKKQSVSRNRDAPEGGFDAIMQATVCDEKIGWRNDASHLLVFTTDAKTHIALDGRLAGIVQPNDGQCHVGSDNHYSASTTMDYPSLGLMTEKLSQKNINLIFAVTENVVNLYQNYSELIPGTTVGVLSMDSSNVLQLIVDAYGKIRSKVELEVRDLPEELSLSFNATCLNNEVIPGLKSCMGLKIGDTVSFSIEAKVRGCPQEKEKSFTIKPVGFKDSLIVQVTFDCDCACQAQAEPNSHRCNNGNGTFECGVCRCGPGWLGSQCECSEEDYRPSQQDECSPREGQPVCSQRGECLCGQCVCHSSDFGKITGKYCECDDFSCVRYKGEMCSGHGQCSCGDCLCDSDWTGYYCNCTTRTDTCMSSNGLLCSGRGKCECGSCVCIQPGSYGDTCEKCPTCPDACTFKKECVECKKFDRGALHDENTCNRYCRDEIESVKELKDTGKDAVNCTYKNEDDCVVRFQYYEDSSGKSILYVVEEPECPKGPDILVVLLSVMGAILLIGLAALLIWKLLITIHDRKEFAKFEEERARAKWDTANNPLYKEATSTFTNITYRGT
# Integrin alpha-V/beta-3, sequence (P06756 31-889 limits assumed): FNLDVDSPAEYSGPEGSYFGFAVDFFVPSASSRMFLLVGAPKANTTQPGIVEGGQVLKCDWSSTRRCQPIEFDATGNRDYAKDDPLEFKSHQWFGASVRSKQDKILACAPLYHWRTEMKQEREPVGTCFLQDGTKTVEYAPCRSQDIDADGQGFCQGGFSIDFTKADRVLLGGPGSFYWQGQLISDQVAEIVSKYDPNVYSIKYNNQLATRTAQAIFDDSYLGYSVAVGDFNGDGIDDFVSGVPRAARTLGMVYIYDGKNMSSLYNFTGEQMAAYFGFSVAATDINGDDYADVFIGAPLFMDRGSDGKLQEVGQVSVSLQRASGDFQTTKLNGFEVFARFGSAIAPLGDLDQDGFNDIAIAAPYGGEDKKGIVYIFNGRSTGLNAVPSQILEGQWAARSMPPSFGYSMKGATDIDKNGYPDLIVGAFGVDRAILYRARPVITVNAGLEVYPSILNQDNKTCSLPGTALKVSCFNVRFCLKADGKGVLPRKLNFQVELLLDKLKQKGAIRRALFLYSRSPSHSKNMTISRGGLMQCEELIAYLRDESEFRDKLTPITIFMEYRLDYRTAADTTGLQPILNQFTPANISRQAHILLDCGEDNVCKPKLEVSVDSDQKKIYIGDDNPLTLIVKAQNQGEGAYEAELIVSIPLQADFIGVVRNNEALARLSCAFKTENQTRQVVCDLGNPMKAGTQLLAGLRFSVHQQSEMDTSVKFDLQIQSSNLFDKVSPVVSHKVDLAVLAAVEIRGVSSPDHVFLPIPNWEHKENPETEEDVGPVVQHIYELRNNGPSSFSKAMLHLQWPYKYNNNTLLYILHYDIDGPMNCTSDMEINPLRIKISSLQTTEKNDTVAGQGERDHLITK
# Integrin alpha-V/beta-3, sequence (P06756 891-1048 limits assumed): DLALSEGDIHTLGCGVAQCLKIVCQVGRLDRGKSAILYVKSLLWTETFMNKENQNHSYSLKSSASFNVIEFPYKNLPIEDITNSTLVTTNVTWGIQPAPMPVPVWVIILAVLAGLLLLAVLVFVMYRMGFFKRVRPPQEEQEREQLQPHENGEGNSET
# Outline: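 Scintillation-proximity assay. Displacement of a 125I-labelled iodobenzenesulfonylamino naphthyridine propionic acid radioligand from purified recombinant human αvβ3 is measured.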
# [5] = Half life of compound was determined in dog; type: ADME, organism-based, Canis lupus familiaris; details: in vivo; outline: as §1
# [6] = Half life of compound was determined in rhesus monkey; type: ADME; details: cercopithecidae, in vivo
# Rattus norvegicus [7] = species on record: Rattus norvegicus; assay: Inhibitory effect of 10 mpk compound b.i.d. for 28 days was determined by bone mineral density in ovariectomized female rat; type: functional
# Outline: (§2)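 Female rats ovariectomized and, within 24 h, dosed orally b.i.d. for 28 days (n = 10/group), with sham and OVX-vehicle groups. BMD measured by DXA at the distal femoral metaphysis and central femur. Result expressed as DFM:central BMD ratio (mean ± SEM).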
# [8] = Plasma clearance in rhesus monkey was determined; type: ADME, organism-based; details: cercopithecidae
# [9] = Bioavailability of compound was determined in rhesus monkey; type: ADME, organism-based, Macaca mulatta; details: in vivo
# [10] = Plasma clearance in rat was determined; type: ADME, organism-based
# Rattus norvegicus [11] = species on record: Rattus norvegicus; assay: Inhibitory effect of 30 mpk compound b.i.d. for 28 days was determined by bone mineral density in ovariectomized female rat; type: functional; outline: as §2
# [12] = Selectivity for alphaV-beta3 over alphaV-beta5 integrins; set-up: species or system Homo sapiens
# Outline: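 αvβ3 binding is measured by SPA displacement of a 125I-iodobenzenesulfonylamino radioligand from purified recombinant human αvβ3. The αvβ5 counterscreen uses the same radioligand displaced from purified recombinant αvβ5 in a similar SPA.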
# Rattus norvegicus [13] = species on record: Rattus norvegicus; assay: distal femoral metaphysis bone mineral density in young male rat after constant infusion of compound was determined; type: functional
# Outline: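 Growing male Sprague–Dawley rats (160 g) treated 10 days. Compound at 60 mg/mL in water with <1 equiv 1 N HCl, given by implanted subcutaneous osmotic minipump to a steady-state concentration of 800 nM (n = 15). PK checked in 3 parallel rats. Alendronate control 0.005 mpk sc qd. Right femur excised, stored in 70% ethanol, DFM BMD by DXA.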
# [14] = Bioavailability in rat; type: ADME, organism-based; details: in vivo
# [15] = Half life of compound was determined in rat; type: ADME, organism-based; details: in vivo
clearance [1] [mL/min/kg],logP [2],Plasma protein binding [3] [%],bioavailability [4] [%],IC50 (Integrin alpha-V/beta-3) [nM],half-life [5] [h],SMILES,further results
4.1,0.8,98,75,0.1,2.7,O=C(O)C[C@@H](c1ccc2c(c1)OCC2)N1CCN(CCCc2ccc3c(n2)NCCC3)C1=O,
6.4,0.21,88,64,0.08,3.5,COc1ccc([C@H](CC(=O)O)N2CCN(CCCc3ccc4c(n3)NCCC4)C2=O)cn1,half-life [6]: 2 h; DFM:central BMD ratio (Rattus norvegicus [7]): 0.908; clearance [8]: 9 mL/min/kg; bioavailability [9]: 74%; clearance [10]: 47 mL/min/kg; DFM:central BMD ratio (Rattus norvegicus [11]): 0.951; IC50 [12]: 10 nM; BMD (Rattus norvegicus [13]): 142.2 mg cm**-2; bioavailability [14]: 26%; half-life [15]: 3 h
70,-0.55,61,10,0.25,0.9,O=C(O)C[C@@H](c1cccnc1)N1CCN(CCCc2ccc3c(n2)NCCC3)C1=O,
,,,,141,,COc1ccc([C@H](CC(=O)O)N2CCN(CCCc3ccc4c(n3)NC(=O)CC4)C2=O)cn1,
,,,,0.4,,COc1ccc([C@H](CC(=O)O)N2CCN(CCCc3ccc4c(n3)NC(O)CC4)C2=O)cn1 (some centres not stated),
5.1,0.82,95,94,0.35,2.6,COc1ccc([C@H](CC(=O)O)N2CCN(CCCc3ccc4c(n3)NCCC4)C2=O)cc1F,
,,,,3,,COc1ccc([C@H](CC(=O)O)N2CCN(CCC(=O)c3ccc4c(n3)NCCC4)C2=O)cn1,
